CASP6 VEID inh: human caspase-6 inhibitors, primary screen, biochemical, VEID-R110 fluorescence, single point, set 2; purified caspase-6, Z-VEID-R110 cleavage fluorescence; inhibition, % at 12.5 µM; AID 686996, 2013; 0.53% of 350,000 active; P55212;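 active = mean inhibition across replicates at least about 35%, with every replicate also reaching that limit, limit read from the data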;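 note: 0% = median of neutral control wells and 100% = no fluorescence left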
UHRF1 MBD2 ctr: UHRF1 methylated DNA binding inhibitors, primary screen, counter-screen for MBD2 inhibitor project, biochemical, TR-FRET, human UHRF1, single concentration; E3 ubiquitin-protein ligase UHRF1 (Homo sapiens), Q96T88; AID 687016, 2013; 0.75% of 370,000 active; inhibition, % at 4.4 µM; UHRF1 binding to methylated oligo; in the data active = inhibition above about 21%;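 note: UHRF1 SRA domain binding a hemimethylated CpG hairpin DNA probe; 0% = median of test compound wells and 100% = reference inhibitor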
Target sequence (Q96T88 whole entry, looked up, the tested form may be a part): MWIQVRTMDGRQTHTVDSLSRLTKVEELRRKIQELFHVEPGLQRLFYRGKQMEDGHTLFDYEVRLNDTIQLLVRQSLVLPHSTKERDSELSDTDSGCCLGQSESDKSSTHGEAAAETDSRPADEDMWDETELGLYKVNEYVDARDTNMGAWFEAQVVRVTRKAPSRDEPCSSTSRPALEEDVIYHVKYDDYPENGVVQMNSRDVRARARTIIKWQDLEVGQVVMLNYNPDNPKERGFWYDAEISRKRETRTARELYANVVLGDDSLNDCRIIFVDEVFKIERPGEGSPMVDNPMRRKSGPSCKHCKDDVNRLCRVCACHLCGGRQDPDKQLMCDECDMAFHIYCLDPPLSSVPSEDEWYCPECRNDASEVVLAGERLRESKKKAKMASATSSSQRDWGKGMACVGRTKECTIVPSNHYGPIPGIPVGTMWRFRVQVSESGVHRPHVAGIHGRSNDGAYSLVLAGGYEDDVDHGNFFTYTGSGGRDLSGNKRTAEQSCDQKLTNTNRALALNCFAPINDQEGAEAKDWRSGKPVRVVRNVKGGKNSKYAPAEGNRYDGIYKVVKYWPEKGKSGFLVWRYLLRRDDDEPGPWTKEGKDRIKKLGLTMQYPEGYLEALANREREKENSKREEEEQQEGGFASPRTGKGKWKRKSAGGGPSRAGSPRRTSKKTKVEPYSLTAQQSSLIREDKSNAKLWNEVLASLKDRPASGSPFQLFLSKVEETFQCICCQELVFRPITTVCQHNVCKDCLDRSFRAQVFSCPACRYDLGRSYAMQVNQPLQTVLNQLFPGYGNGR
NSD2 inh: NSD2 histone methyltransferase inhibitors, primary screen, biochemical, AlphaScreen, single concentration, set 2. Histone-lysine N-methyltransferase NSD2 (Homo sapiens), O96028. NSD2 peptide methylation, 120 min. inhibition, % at 12.5 µM. 0.54% of 310,000 active; in the data active = inhibition above about 50%
TDP2 absorb: human TDP2 enzyme inhibitors, primary screen, biochemical, epi absorbance, recombinant enzyme | AID 720702, 2013 | inhibition, % at 12.8 µM | Tyrosyl-DNA phosphodiesterase 2 (Homo sapiens), O95551 | 0.34% of 370,000 active | T5PNP hydrolysis, p-nitrophenol absorbance 415 nm;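 active = inhibition above the mean of all tested compounds plus 3 SD, set per campaign, cut at about 25% in these data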;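 note: 0% = DMSO with enzyme and 100% = buffer with substrate but no TDP2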
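Incubation: 2 h at 37 °C; Test system: recombinant human TDP2; Quantity: enzyme 120 nM; Read-out basis: percent inhibition; Medium: 50 mM Tris-HCl pH 7.5 with Mg2+, KCl, DTT, BSA; Repeats: single replicate; Compound: 12.8 µM single point, 1% DMSO; Signal: epi absorbance; Reagent: 5 mM T5PNP chromogenic substrate; Benchmarks: no-enzyme high, DMSO-plus-enzyme low.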
MBD2 inh: inhibitors of MBD2 binding to methylated DNA, primary screen, biochemical, TR-FRET, DNA-binding domain, human | Methyl-CpG-binding domain protein 2 (Homo sapiens), Q9UBB5 | MBD2 binding to methylated oligonucleotide | inhibition, % at 4.4 µM | 0.31% of 370,000 active; in the data active = inhibition above about 13%
LEDGF integ inh: blockers of LEDGF/p75-dependent integrase strand transfer – biochemical, TR-FRET, high throughput, primary screen | HIV-1 integrase (with human LEDGF/p75) | 0.64% of 370,000 active | inhibition, % at 3.7 µM | TR-FRET IN-LEDGF/p75 DNA integration, Eu/Cy5;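 active = inhibition above the screen-wide mean plus 3 SD, cut at about 13% in these data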;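 note: signal is the Cy5 over europium emission ratio at 671 and 618 nm; 0% = plate median of compound wells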
IN multimer up: HIV-1 IN multimer formation enhancers, counter-screen for LEDGF/p75 integration inhibitor project, biochemical, TR-FRET; TR-FRET HIV-1 integrase multimerization; shares compounds with LEDGF integ inh; 17% of 2,000 active; activation, % at 7.7 µM; in the data active = activation above about 8.9%
TRFRET interf: TR-FRET optical interference artefacts, confirmation, artefact control for LEDGF/p75-dependent integration inhibitor project, biochemical, HIV-1 IN multimerization. shares compounds with LEDGF integ inh. TR-FRET optical interference counterscreen. inhibition, % at 7.7 µM. 2,000 tested, under 10 active. AID 1053135, 2014;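 active = inhibition above the mean over all tested compounds plus 3 SD, which no compound reached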;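 note: 0% = integrase with antibodies and DMSO and 100% = antibodies without integrase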
LEDGF integ conf: inhibitors of HIV-1 IN-LEDGF/p75 DNA integration, confirmation, biochemical, TR-FRET. shares compounds with LEDGF integ inh. 36% of 2,000 active. inhibition, % at 3.7 µM. TR-FRET LEDGF/p75-dependent HIV-1 integration; in the data active = inhibition above about 14%
Numbers without * were called inactive; · = no result shown. Only some compounds are listed: those with a hit (about 1.8% of all), similar ones and a draw of the others.

SMILES	CASP6 VEID inh	UHRF1 MBD2 ctr	NSD2 inh	TDP2 absorb	MBD2 inh	LEDGF integ inh	IN multimer up	TRFRET interf	LEDGF integ conf
Cc1ccc(Cl)cc1-c1ccc(C=Nc2ccc(N3CCOCC3)cc2)o1	-1	-3	2	23	-6	28*	4	-14	11
C#CCNC(=O)C[C@@H]1C[C@@]2(C(=O)OCC)CCCC=C2N(Cc2ccccc2)C1=O	0	-1	·	2	4	19*	-2	12	-1
Nc1nc(COC(=O)C2CC(=O)N(Cc3ccccc3Cl)C2)nc(Nc2ccccc2)n1 (stereo not drawn)	5	0	1	-8	-2	18*	0	-1	-5
Cc1cc(=O)n2[nH]c(-c3ccc(F)cc3)cc2n1	·	-3	-1	1	2	1	·	·	·
CN(C)c1ccc2c(c1)OC(N)=C(C#N)C2c1cccc(F)c1 (stereo not drawn)	·	·	-2	·	·	·	·	·	·
COCCOC(=O)N1C(=O)[C@@]2(c3ccccc31)[C@H](C(=O)N1CCN(c3ncccn3)CC1)[C@H]1C(=O)O[C@H](c3ccccc3)[C@H](c3ccccc3)N1[C@@H]2c1ccccc1OCCO	-1	·	·	·	·	·	·	·	·
O=C(C[C@@H]1CC[C@H]2[C@@H](COC[C@@H](O)CN2Cc2ccncc2)O1)NCc1ccccc1Cl	-1	·	·	·	·	·	·	·	·
c1ccc(-c2ccc(OCCOCCn3cncn3)cc2)cc1	·	1	2	7	1	2	·	·	·
N=C1/C(=C\c2coc3ccccc3c2=O)C(=O)N=C2SC=CN12	3	-13	32	-15	-6	15*	3	-15	26*
Cc1noc(C)c1NC(=O)Nc1ccc2c(c1)C(=O)N([C@@H](C)CO)C[C@H](C)[C@H](CN(C)C(=O)CCCN(C)C)OCCCC[C@H](C)O2	-32	·	·	·	·	·	·	·	·
COc1ccc(C)cc1S(=O)(=O)N1CCCC(N2CCOCC2)C1 (stereo not drawn)	3	4	1	-15	3	4	·	·	·
Cc1nc2cc(-c3ccsc3-n3c(C)ccc3C)[nH]n2c(=O)c1Cl	·	32*	-1	3	8	48*	8	-41	33*
O=C(N/N=C/c1c(O)n(Cc2ccco2)c(=O)[nH]c1=O)c1ccccc1	-1	34*	-1	-9	-5	53*	13*	-64	6
COc1ccccc1CNC(=O)C[C@H]1C[C@@H]2c3cc(NC(=O)Nc4ccccc4F)ccc3O[C@@H]2[C@@H](CO)O1	-2	·	·	·	·	·	·	·	·
CC(C)CC#Cc1ccc2c(c1)O[C@H](CN(C)C(=O)c1cccc(F)c1)[C@@H](C)CN([C@H](C)CO)S2(=O)=O	5	·	·	·	·	·	·	·	·
NC(=O)c1ccsc1NC(=O)c1ccc(S(=O)(=O)N2CCCC2)cc1	1	1	·	7	-3	0	·	·	·
O=C(N1CCCCCC1)N1CCN(C(=O)N2CCOCC2)CC1	·	5	-2	6	5	31*	0	1	0
O=C1/C(=C/c2ccco2)Oc2c1ccc(O)c2CN1CCCCC1	·	14	9	6	1	22*	13*	-65	23*

Source: PubChem (several laboratories)
